Measured values of several laboratories.
Medium: plasma

CCc1cc(C(=O)NC)c2nccc(N3CCc4c(cc(Cn5ccnc5)cc4-c4cn(C)nc4C(F)(F)F)C3=O)c2c1
Tmax (male Sprague-Dawley rat; oral; 50 mg/kg): 1.7 h

N#Cc1[nH]nnc1-c1cccc(OCc2cc(C(F)(F)F)ccc2C(F)(F)F)c1
Tmax (male Sprague-Dawley rat; oral; 10 mg/kg): 1.3 h

CCc1nc(C(N)=O)c(Nc2ccc(N3CCC(N4CCN(C)CC4)CC3)c(OC)c2)nc1NC1CCOCC1
Tmax (male Sprague-Dawley rat; oral; 10 mg/kg): 11 h

C[C@H](Nc1ncnc2[nH]cnc12)c1cc2cccc(Cl)c2c(=O)n1-c1ccccc1
Tmax (male Wistar rat; oral; 25 mg/kg; single dose): 2 h

CCc1cc(OC)c2nccc(N3CCc4c(cc(Cn5ccnc5)cc4-c4cn(C)nc4C(F)(F)F)C3=O)c2c1
Tmax (male Sprague-Dawley rat; oral; 50 mg/kg): 1.7 h

O=C(O)CCS(=O)(=O)O
Tmax (male Sprague-Dawley rat; intravenous; 10 mg/kg): 0.083 h

CC[C@H](C)[C@H](NC(=O)[C@H](Cc1ccccc1)NC(=O)[C@H](CCC(=O)O)NC(=O)[C@H](CCCNC(=N)N)NC(=O)[C@H](C)NC(=O)[C@H](C)NC(=O)[C@H](CCC(N)=O)NC(=O)[C@H](CCC(=O)O)NC(=O)[C@H](CCC(=O)O)NC(=O)[C@H](CC(C)C)NC(=O)[C@H](Cc1ccc(O)cc1)NC(=O)[C@H](CO)NC(=O)[C@H](CO)NC(=O)[C@@H](NC(=O)[C@H](CC(=O)O)NC(=O)[C@H](CO)NC(=O)[C@@H](NC(=O)[C@H](Cc1ccccc1)NC(=O)[C@@H](NC(=O)CNC(=O)[C@H](CCC(=O)O)NC(=O)[C@H](C)NC(=O)CCc1c[nH]cn1)[C@@H](C)O)[C@@H](C)O)C(C)C)C(=O)N[C@@H](C)C(=O)N[C@@H](Cc1c[nH]c2ccccc12)C(=O)N[C@@H](CC(C)C)C(=O)N[C@H](C(=O)N[C@@H](CCCNC(=N)N)C(=O)NCC(=O)N[C@@H](CCCNC(=N)N)C(=O)N[C@@H](CCCCNC(=O)COCCOCCNC(=O)COCCOCCNC(=O)CC[C@H](NC(=O)CCCCCCCCCCCCCCCCC(=O)O)C(=O)O)C(=O)O)C(C)C
Tmax (rat; subcutaneous; 20 nmol/kg): 10 h

N#Cc1ccc(Nc2nc(N)cc(Oc3c(F)cc(-c4ccc(C#N)cc4)cc3F)n2)cc1
Tmax (Sprague-Dawley rat; intravenous; 1 mg/kg): 0.08 h

Cl.Clc1ccc2c(c1)nc(N1CCNCC1)n2Cc1ccccc1
Tmax (rat; oral; 5 mg/kg): 0.08 h

Oc1c(Br)cc(Cl)c2cccnc12
Tmax (Sprague-Dawley rat; subcutaneous; 10 mg/kg): 1.2 h

C=CC(=O)N1CC2CC(n3nc(-c4ccc(C(=O)Nc5ccccn5)cc4)c4c(N)ncnc43)CC2C1 (centres unmarked)
Tmax (male Wistar rat; oral; 3 mg/kg): 0.25 h

CC(C)(O)[C@H]1CC[C@H](Nc2ccc3ncc(-c4cccc(C(F)(F)F)c4)n3n2)CC1
Tmax (female Sprague-Dawley rat; oral; 40 mg/kg): 1 h

CNCc1cc(-c2ccccc2F)n(S(=O)(=O)c2cccnc2)c1
Tmax (Sprague-Dawley rat; oral; 10 mg/kg): ~1.1 h

Cc1c(-c2ccccc2)cccc1N1C(=O)c2cc(CN[C@H](C(=O)O)C(C)O)c(OCc3cccc(C#N)c3)cc2C1=O (some centres unmarked)
Tmax (Sprague-Dawley rat; oral; 50 mg/kg): 0.53 h

COc1nc(-c2cc(C)c(N[C@@H](C)c3cc(F)cc(F)c3)nn2)ccc1-n1cnc(C)c1
Tmax (male Sprague-Dawley rat; oral; 5 mg/kg; single dose): 5.3 h

N#Cc1[nH]nnc1-c1cccc(-c2cc(F)cc(C(F)(F)F)c2)c1
Tmax (male Sprague-Dawley rat; oral; 10 mg/kg): 0.8 h

O=C(Nc1cc(F)c(F)c(F)c1)c1ccc(F)c(S(=O)(=O)NCc2cccc(B(O)O)c2)c1
Tmax (male Sprague-Dawley rat; oral; 20 mg/kg): 0.38 h
